Data reported in ChEMBL document CHEMBL4477241, “Structure-Activity Relationship Studies for Enhancer of Zeste Homologue 2 (EZH2) and Enhancer of Zeste Homologue 1 (EZH1) Inhibitors” (J Med Chem, 2016).

Legend:
[1] = target: Histone-lysine N-methyltransferase EZH2 (Homo sapiens, UniProt O75530+Q15022+Q15910); assay: Inhibition of EZH2 histone methyltransferase activity of EZH2/EED/SUZ12 protein complex (unknown origin) using histone H3 peptide as substrate (21 to 44 residues) in presence of [3H]-S-adenosylmethionine after 2 hrs by scintillation proximity assay
Sequence of Histone-lysine N-methyltransferase EZH2 (Q15910 whole entry, the tested form may be a part, one chain of several): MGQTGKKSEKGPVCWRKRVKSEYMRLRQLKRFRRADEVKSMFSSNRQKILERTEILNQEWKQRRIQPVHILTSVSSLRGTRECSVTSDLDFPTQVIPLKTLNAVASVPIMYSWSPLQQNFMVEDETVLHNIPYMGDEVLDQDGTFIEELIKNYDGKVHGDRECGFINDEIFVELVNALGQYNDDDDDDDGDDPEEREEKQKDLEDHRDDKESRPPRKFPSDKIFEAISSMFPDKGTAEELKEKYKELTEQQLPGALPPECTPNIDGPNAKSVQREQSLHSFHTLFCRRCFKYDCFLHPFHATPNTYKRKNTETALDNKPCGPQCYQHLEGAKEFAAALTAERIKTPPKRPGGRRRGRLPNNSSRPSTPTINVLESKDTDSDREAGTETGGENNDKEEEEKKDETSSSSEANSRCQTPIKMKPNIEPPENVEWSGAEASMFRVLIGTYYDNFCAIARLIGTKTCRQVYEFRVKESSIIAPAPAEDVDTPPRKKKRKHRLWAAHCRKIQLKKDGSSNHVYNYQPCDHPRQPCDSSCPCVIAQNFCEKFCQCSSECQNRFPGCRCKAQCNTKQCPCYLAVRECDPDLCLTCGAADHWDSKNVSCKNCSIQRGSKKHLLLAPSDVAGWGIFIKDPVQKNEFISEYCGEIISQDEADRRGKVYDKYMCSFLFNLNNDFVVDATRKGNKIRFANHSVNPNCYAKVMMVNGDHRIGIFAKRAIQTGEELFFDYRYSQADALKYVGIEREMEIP
Outline: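 20 nM EZH2 trimeric complex with 2 μM 3H-SAM and 1 μM biotinylated H3(21–44) in 20 mM Tris-HCl pH 8, 5 mM DTT, 0.01% Triton X-100. Incubated 1 h at 23 °C, quenched with guanidine hydrochloride, then 2 h streptavidin flash-plate capture. Activity scaled between no-compound and no-enzyme counts.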

[2] = target: T1, Histone-lysine N-methyltransferase EZH1 (Homo sapiens, UniProt Q92800); assay: Inhibition of EZH1 histone methyltransferase activity of EZH1/EED/SUZ12/RBBP4/AEBP2 protein complex (unknown origin) using histone H3 peptide as substrate (21 to 44 residues) in presence of [3H]-S-adenosylmethionine after 2 hrs by scintillation proximity assay
T1 sequence (Q92800 whole entry): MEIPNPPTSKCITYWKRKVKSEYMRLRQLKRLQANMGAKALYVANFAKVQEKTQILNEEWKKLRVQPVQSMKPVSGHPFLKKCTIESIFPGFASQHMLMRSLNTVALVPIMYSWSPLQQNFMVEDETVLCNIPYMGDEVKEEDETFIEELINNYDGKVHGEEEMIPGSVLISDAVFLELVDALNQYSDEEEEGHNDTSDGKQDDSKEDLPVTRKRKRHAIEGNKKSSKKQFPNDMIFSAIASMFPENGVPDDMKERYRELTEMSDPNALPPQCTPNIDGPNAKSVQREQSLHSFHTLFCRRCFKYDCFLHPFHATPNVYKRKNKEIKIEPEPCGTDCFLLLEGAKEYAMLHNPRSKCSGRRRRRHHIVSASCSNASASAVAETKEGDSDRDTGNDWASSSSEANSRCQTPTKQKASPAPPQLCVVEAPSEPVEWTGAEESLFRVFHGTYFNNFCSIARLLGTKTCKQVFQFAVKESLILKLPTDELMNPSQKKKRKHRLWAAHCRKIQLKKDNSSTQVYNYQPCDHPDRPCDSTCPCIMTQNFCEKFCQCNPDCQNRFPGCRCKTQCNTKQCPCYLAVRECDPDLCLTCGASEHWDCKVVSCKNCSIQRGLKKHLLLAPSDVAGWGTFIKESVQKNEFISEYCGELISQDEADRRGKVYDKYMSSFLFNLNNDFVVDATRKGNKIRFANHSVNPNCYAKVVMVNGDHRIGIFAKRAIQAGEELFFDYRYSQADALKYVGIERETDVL
Outline: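 10 nM EZH1 pentameric complex with 4 μM 3H-SAM and 1 μM biotinylated H3(21–44) in 20 mM Tris-HCl pH 8, 5 mM DTT, 0.01% Triton X-100. Reaction run 1 h at 23 °C, stopped with guanidine hydrochloride, then captured 2 h on a streptavidin flash plate. Counts normalized to no-compound (100%) and no-enzyme (0%) controls.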

SMILES | IC50 [1] | IC50 [2]
CCc1cc(C)c(CNC(=O)c2cc(-c3ccc(N4CCN(C(C)C)CC4)nc3)cc3c2cnn3C(C)C)c(=O)[nH]1 | 73 nM | > 5000 nM
CC(C)N1CCN(c2ccc(-c3cc(C(=O)NCc4ccc[nH]c4=O)c4cnn(C(C)C)c4c3)cn2)CC1 | > 5000 nM | > 5000 nM
CCCc1cc(C)[nH]c(=O)c1CNC(=O)c1nn(C(C)C)c2ccc(-c3ccc(N4CCN(C(C)C)CC4)nc3)cc12 | > 5000 nM | > 5000 nM
CCCc1cc(C)[nH]c(=O)c1CNC(=O)c1cc(-c2ccc(C(F)(F)F)cn2)cc2c1cnn2C(C)C | 64 nM | > 5000 nM
CCCc1cc(C)[nH]c(=O)c1CNC(=O)c1cc(-c2ccc(N3CCN(C(C)C)CC3)nc2)cc2nn(C(C)C)cc12 | 384 nM | > 2500 nM
CCCc1cc(C)[nH]c(=O)c1CNC(=O)c1cc(-c2ccc(N3CCN(C(C)C)CC3)nc2)c2cnn(C(C)C)c2c1 | 540 nM | > 5000 nM
CCCc1cc(C)[nH]c(=O)c1CNC(=O)c1nn(C(C)C)c2cc(-c3ccc(N4CCN(C(C)C)CC4)nc3)ccc12 | > 5000 nM | > 5000 nM
CCCc1cc(C)[nH]c(=O)c1CNC(=O)c1cc(-c2ccc(N3CCN(C(C)C)CC3)nc2)cc2c1cnn2CCCCCCO | 25 nM | 394 nM
Cc1cc(C)c(CNC(=O)c2cc(-c3ccc(N4CCN(C(C)C)CC4)nc3)cc3c2cnn3C(C)C)c(=O)[nH]1 | – | > 2500 nM
Cc1[nH]c(=O)c(CNC(=O)c2cc(-c3ccc(N4CCN(C(C)C)CC4)nc3)cc3c2cnn3C(C)C)c2c1CCC2 | 32 nM | > 2500 nM
CCCc1cc(C)[nH]c(=O)c1CNC(=O)c1cc(NC2CCNCC2)cc2c1cnn2C(C)C | 26 nM | > 1250 nM
CCCc1cc(C)[nH]c(=O)c1CNC(=O)c1cnn2c(-c3ccc(N4CCN(C(C)C)CC4)nc3)cccc12 | > 5000 nM | > 5000 nM
CCCc1cc(C)[nH]c(=O)c1CNC(=O)c1cc(-c2ccc(N3CCN(C(C)C)CC3)nc2)cc2c1cnn2C(C)(C)C | < 10 nM | 127 nM
CCCc1cc(C)[nH]c(=O)c1CNC(=O)c1cc(-c2ccc(N3CCN(C(C)C)CC3)nc2)cc2c1cnn2C | 190 nM | > 2500 nM
Cc1cc(O)c(CNC(=O)c2cc(-c3ccc(N4CCN(C(C)C)CC4)nc3)cc3c2cnn3C(C)C)c(=O)[nH]1 | > 10000 nM | > 10000 nM
CCCCc1cc(C)[nH]c(=O)c1CNC(=O)c1cc(-c2ccc(N3CCN(C(C)C)CC3)nc2)cc2c1cnn2C(C)C | < 10 nM | 160 nM
CCCc1cc(C)[nH]c(=O)c1CNC(=O)c1cc(-c2ccc(F)cc2)cc2c1cnn2C(C)C | 48 nM | > 1250 nM
CCCc1cc(C)[nH]c(=O)c1CNC(=O)c1cc(-c2ccc(N3CCN(CC)CC3)nc2)cc2c1cnn2C(C)C | < 10 nM | 88 nM
CCCc1cc(C)[nH]c(=O)c1CNC(=O)c1cc(-c2ccc(N3CCN(C(C)C)CC3)nc2)cc2c1cnn2C1CCCC1 | < 10 nM | 108 nM
Cc1cc(C(C)(C)C)[nH]c(=O)c1CNC(=O)c1cc(-c2ccc(N3CCN(C(C)C)CC3)nc2)cc2c1cnn2C(C)C | > 10000 nM | > 10000 nM
CCCc1cc(C)[nH]c(=O)c1CNC(=O)c1cc(-c2ccc(N3CCN(C(C)C)CC3)nc2)cc2c1cnn2CC1CCCC1 | 149 nM | > 2500 nM
CCCc1cc(C)[nH]c(=O)c1CNC(=O)c1cc(C2CCNCC2)cc2c1cnn2C(C)C | 11 nM | 613 nM
CCCc1cc(C)[nH]c(=O)c1CNC(=O)c1cc(N2CCNCC2)cc2c1cnn2C(C)C | 17 nM | 880 nM
CCCc1cc(C)[nH]c(=O)c1CNC(=O)c1cc(-c2ccc(N3CCN(C(C)C)CC3)nc2)cc2c1cnn2CCC1CCCCC1 | > 1250 nM | > 2500 nM
Cc1ncc(CNC(=O)c2cc(-c3ccc(N4CCN(C(C)C)CC4)nc3)cc3c2cnn3C(C)C)c(=O)[nH]1 | > 2300 nM | > 10000 nM
Cc1cc(-c2ccccc2)[nH]c(=O)c1CNC(=O)c1cc(-c2ccc(N3CCN(C(C)C)CC3)nc2)cc2c1cnn2C(C)C | > 10000 nM | > 10000 nM
Cc1[nH]c(=O)[nH]c(=O)c1CNC(=O)c1cc(-c2ccc(N3CCN(C(C)C)CC3)nc2)cc2c1cnn2C(C)C | > 10000 nM | > 10000 nM
CCCc1cc(C)[nH]c(=O)c1CNC(=O)c1cc(-c2ccc(F)cn2)cc2c1cnn2C(C)C | 22 nM | 773 nM
CCCc1cc(C)[nH]c(=O)c1CNC(=O)c1cc(-c2ccc(N3CCNCC3)nc2)cc2c1cnn2C(C)C | < 10 nM | 60 nM

Further lines, results first:

IC50 [1] | IC50 [2] | SMILES
< 10 nM | – | CCCc1cc(C)[nH]c(=O)c1CNC(=O)c1cc(-c2ccc(N3CCN(C(C)C)CC3)nc2)cc2c1cnn2C(C)C
57 nM | > 2500 nM | CCCc1cc(C)[nH]c(=O)c1CNC(=O)c1cc(-c2ccc(N3CCN(C(C)C)CC3)nc2)cc2c1cnn2CC1CCC1
< 10 nM | – | CCCc1cc(C)[nH]c(=O)c1CNC(=O)c1cc(-c2ccc(N3CCN(C(C)C)CC3)nc2)cc2c1cnn2C1CCCCC1
328 nM | > 5000 nM | Cc1[nH]c(=O)c(CNC(=O)c2cc(-c3ccc(N4CCN(C(C)C)CC4)nc3)cc3c2cnn3C(C)C)c(C)c1C
1110 nM | > 5000 nM | CCCCC(CC)Cn1ncc2c(C(=O)NCc3c(CCC)cc(C)[nH]c3=O)cc(-c3ccc(N4CCN(C(C)C)CC4)nc3)cc21 (stereo not drawn)
42 nM | > 2500 nM | CCCc1cc(C)[nH]c(=O)c1CNC(=O)c1cc(N2CCCNCC2)cc2c1cnn2C(C)C
32 nM | > 1250 nM | CCC(C)c1cc(C)c(CNC(=O)c2cc(-c3ccc(N4CCN(C(C)C)CC4)nc3)cc3c2cnn3C(C)C)c(=O)[nH]1 (stereo not drawn)
117 nM | > 2500 nM | CCCc1cc(C)[nH]c(=O)c1CNC(=O)c1cc(-c2ccc(N3CCN(C(C)C)CC3)nc2)cc2c1cnn2C1CCCCCC1
41 nM | > 1250 nM | CCCc1cc(C)[nH]c(=O)c1CNC(=O)c1cc(-c2ccccc2)cc2c1cnn2C(C)C
> 2500 nM | > 2500 nM | Cc1[nH]c(=O)c(CNC(=O)c2cc(-c3ccc(N4CCN(C(C)C)CC4)nc3)cc3c2cnn3C(C)C)c2c1CCCC2
24 nM | 681 nM | CCCc1cc(C)[nH]c(=O)c1CNC(=O)c1cc(-c2ccccn2)cc2c1cnn2C(C)C
> 10000 nM | > 10000 nM | CC(C)N1CCN(c2ccc(-c3cc(C(=O)NC4CC(C)(C)NC(C)(C)C4)c4cnn(C(C)C)c4c3)cn2)CC1
< 10 nM | 126 nM | CCCc1cc(C)[nH]c(=O)c1CNC(=O)c1cc(-c2ccc(N3CCN(C(C)C)CC3)nc2)cc2c1cnn2C(CC)CC
1020 nM | > 5000 nM | CCc1c(C)c[nH]c(=O)c1CNC(=O)c1cc(-c2ccc(N3CCN(C(C)C)CC3)nc2)cc2c1cnn2C(C)C
< 10 nM | 211 nM | Cc1cc(CC(C)C)c(CNC(=O)c2cc(-c3ccc(N4CCN(C(C)C)CC4)nc3)cc3c2cnn3C(C)C)c(=O)[nH]1
< 10 nM | 320 nM | Cc1cc(C(C)C)c(CNC(=O)c2cc(-c3ccc(N4CCN(C(C)C)CC4)nc3)cc3c2cnn3C(C)C)c(=O)[nH]1
697 nM | > 2500 nM | CCCc1cc(C)[nH]c(=O)c1CNC(=O)c1cc(-c2ccc(N3CCN(C(C)C)CC3)nc2)cc2c1cnn2CC1CCCCC1
66 nM | > 1250 nM | CCCc1cc(C)[nH]c(=O)c1CNC(=O)c1cc(-c2ccc(C(F)(F)F)cc2)cc2c1cnn2C(C)C
< 10 nM | 86 nM | Cc1cc(C2CCCC2)c(CNC(=O)c2cc(-c3ccc(N4CCN(C(C)C)CC4)nc3)cc3c2cnn3C(C)C)c(=O)[nH]1
> 10000 nM | > 10000 nM | CCCc1cc(C)[nH]c(=O)c1CNC(=O)c1cn2ccc(-c3ccc(N4CCN(C(C)C)CC4)nc3)cc2n1
280 nM | > 5000 nM | CCCc1cc(C)[nH]c(=O)c1CNC(=O)c1cc(-c2ccc(N3CCN(C(C)C)CC3)nc2)cc2c1cnn2Cc1ccccc1
35 nM | > 5000 nM | CCCc1cc(C)[nH]c(=O)c1CNC(=O)c1cc(Br)cc2c1cnn2C(C)C
> 5000 nM | > 5000 nM | CCCc1cc(C)[nH]c(=O)c1CNC(=O)c1cccn2c(-c3ccc(N4CCN(C(C)C)CC4)nc3)cnc12
> 10000 nM | > 10000 nM | CC(C)N1CCN(c2ccc(-c3cc(C(=O)NCc4cnc[nH]c4=O)c4cnn(C(C)C)c4c3)cn2)CC1
